Source: ChEMBL document CHEMBL4765352, “Discovery of AdipoRon analogues as novel AMPK activators without inhibiting mitochondrial complex I” (Eur J Med Chem, 2020)
Calls of active or inactive are those of the source. The rule behind the calls is not given here.

How the values were obtained:
[1] = tested on: C2C12; experiment: Activation of AMPK in mouse C2C12 cells assessed as increase in AMPK phosphorylation at Thr172 residue at 10 uM measured after 2 hrs by Western blot analysis; assay type: cell-based; conditions: filed as activator
Outline: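 C2C12 myoblasts differentiated in DMEM with 2% horse serum for 5-7 days until myotubes formed. Treated for 2 h, either at 10 μM or across a concentration range, or at 10 μM over a time course. RIPA lysates (~30 µg protein) blotted for p-AMPK/AMPK and p-ACC/ACC, detected by ECL. The p-AMPK/AMPK ratio is expressed as fold of the DMSO vehicle.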

[2] = Induction of glucose consumption in mouse C2C12 cells at 10 uM measured after 12 hrs by glucose oxidase method (reference value: 100 %); assay type: functional
Outline: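 Differentiated C2C12 myotubes were switched to DMEM containing 2.75 g/L glucose and treated for 12 h at 37 °C, with cell-free blank wells as reference. Glucose left in the medium was measured by the GOD-POD method at 570 nm. Consumption was derived by subtraction and expressed as percentage of the DMSO group.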

[3] = Inhibition of mitochondrial complex 1 in human HepG2 cells assessed as increase in ADP/ATP ratio at 0.5 uM; assay type: cell-based; conditions: hepg2, 0.5 µM
Outline: (§1)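 HepG2 cells treated with 10 μM or 0.5 μM compound, or DMSO. Cellular ADP:ATP and AMP:ATP ratios were measured. Three replicates, given as mean ± SD and compared by Student's t test.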

[4] = Inhibition of mitochondrial complex 1 in human HepG2 cells assessed as increase in AMP/ATP ratio at 0.5 uM; assay type: cell-based; conditions: hepg2, 0.5 µM; outline: as §1
[5] = tested on: A549; experiment: Activation of AMPK in human A549 cells harboring mutant LKB1; assay type: cell-based; conditions: filed as activator
[6] = tested on: Mus musculus; experiment: Hypoglycemic activity in 6 hrs fasted normal lean C57BL/6 mouse assessed as improved glucose tolerance at 10 mg/kg, ig pretreated for 2 hrs followed by glucose challenge and measured up to 90 mins post glucose challenge starting from 120 mins prior to compound treatment by IPGTT; assay type: functional, organism-based; conditions: time 210.0 min
[7] = tested on: Mus musculus; experiment: Activation of AMPK in normal lean C57BL/6 mouse assessed as increase in phosphorylated ACC level in skeletal muscle at 100 mg/kg, ig administered for 4 weeks by Western blot analysis; assay type: functional, organism-based; conditions: Skeletal muscle tissue
Outline: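 Male C57BL/6 mice, 9 weeks old, dosed intragastrically once daily for 4 weeks alongside vehicle controls. Heart and skeletal muscle were homogenized in RIPA buffer with protease/phosphatase inhibitors and centrifuged at 10,600 g for 20 min. About 30 µg protein was blotted for p-AMPK and p-ACC and detected by ECL.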

[8] = Inhibition of bovine heart mitochondrial complex 1 at 5 to 20 uM measured every minute for 2 hrs by microplate reader based assay; assay type: tissue-based, Bos taurus; conditions: cattle, dose 5-20 µM
Outline: (§2)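 Bovine heart mitochondria in detergent were captured on a complex I antibody-coated plate for 2 h at room temperature. Phospholipids were added, then complex I solution with compound, rotenone control or DMSO. NADH oxidation was followed as the fall in A340, read every minute for at least 2 h at 30 °C.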

[9] = Metabolic stability in human liver microsomes assessed as compound remaining preincubated for 5 mins followed by NADPH addition and measured up to 45 mins by LC/MS analysis; assay type: ADME, Microsome; conditions: time 50 min, read-out: Stabilty
Outline: (§3)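 Compound was preincubated with mouse (ICR/CD-1) or human liver microsomes in potassium phosphate buffer at 37 °C for 5 min, then NADPH was added to start the reaction. Samples were quenched with acetonitrile containing tolbutamide internal standard at 0, 5, 15, 30 and 45 min. Parent compound measured by LC/MS; ketanserin served as control.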

[10] = Metabolic stability in human liver microsomes assessed as half life preincubated for 5 mins followed by NADPH addition and measured up to 45 mins by LC/MS analysis; assay type: ADME, Microsome; conditions: time 50 min; outline: as §3
[11] = Metabolic stability in ICR/CD-1 mouse liver microsomes assessed as compound remaining preincubated for 5 mins followed by NADPH addition and measured up to 45 mins by LC/MS analysis; assay type: ADME, Microsome; conditions: time 50 min, read-out: Stabilty; outline: as §3
[12] = Metabolic stability in ICR/CD-1 mouse liver microsomes assessed as half life preincubated for 5 mins followed by NADPH addition and measured up to 45 mins by LC/MS analysis; assay type: ADME, Microsome; conditions: time 50 min; outline: as §3
[13] = Inhibition of bovine heart mitochondrial complex 1 at 10 uM measured every minute for 2 hrs by microplate reader based assay; assay type: tissue-based, Bos taurus; conditions: cattle; outline: as §2
[14] = tested on: Mus musculus; experiment: Hypoglycemic activity in 6 hrs fasted normal lean C57BL/6 mouse assessed as reduction in blood glucose level at 100 mg/kg, ig pretreated for 2 hrs followed by glucose challenge and measured up to 90 mins post glucose challenge starting from 120 mins prior to […] by IPGTT; assay type: functional, organism-based; conditions: time 210.0 min
Outline: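 C57BL/6 mice (male, 8-10 weeks, n=6 per group) fasted 6 h, then given compound or vehicle intragastrically. Two hours later, 20% glucose was injected i.p. at 2 g/kg. Tail-vein glucose read by glucometer at -120, 0, 20, 40, 60 and 90 min, and net AUC calculated. Doses were 25, 50 and 100 mg/kg.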

[15] = Metabolic stability in human liver microsomes assessed as intrinsic clearance preincubated for 5 mins followed by NADPH addition and measured up to 45 mins by LC/MS analysis; assay type: ADME, Microsome; conditions: time 50 min, read-out: CLH
Outline: (§4)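 Compound and liver microsomes in preheated potassium phosphate buffer, held at 37 °C for 5 min. Reaction started with NADPH and stopped at 0, 5, 15, 30 and 45 min with acetonitrile containing tolbutamide internal standard. Samples centrifuged at 6000 rpm for 15 min, supernatant analysed by LC/MS. Ketanserin run as assay control. Performed by a contract lab.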

[16] = Metabolic stability in ICR/CD-1 mouse liver microsomes assessed as intrinsic clearance preincubated for 5 mins followed by NADPH addition and measured up to 45 mins by LC/MS analysis; assay type: ADME, Microsome; conditions: time 50 min, read-out: CLH; outline: as §4

Compound	Activity [2]	further results
CC(C)(Oc1ccc(Cl)cc1)C(=O)Nc1ccc(OCc2ccc(Cl)cc2)cc1	129%	Activity [1]: Active
CC(C)(Oc1ccc(Cl)cc1)C(=O)Nc1ccc(OCc2ccc(S(C)(=O)=O)cc2)cc1	144.4%	Activity [1]: Active
CC(C)(Oc1ccc(Cl)cc1)C(=O)N1CCC(NC(=O)Nc2ccc([N+](=O)[O-])cc2)CC1	115.4%	–
CC(C)(Oc1ccc(Cl)cc1)C(=O)Nc1ccc(OCc2ccc(Br)cc2)cc1	112.7%	–
COc1ccc(C(=O)C2CCN(C(=O)c3ccc(C(=O)NC4CCN(Cc5ccc(C#N)cc5)CC4)cn3)CC2)cc1	–	inhibition (INH) [3]: Active; inhibition (INH) [4]: Active
CC(C)(Oc1ccc(Cl)cc1)C(=O)N1CCC(NC(=O)Nc2cccc(C(F)(F)F)c2)CC1	91%	–
O[C@@H]1CO[C@H]2[C@@H]1OC[C@H]2Oc1nc2nc(-c3ccc(-c4ccccc4)cc3)c(Cl)cc2[nH]1	–	Activity [1]: Active; Activity [5]: Active; Activity [6]: Active; Activity [7]: Active
CCOC(=O)c1ccc(NC(=O)NC2CCN(C(=O)C(C)(C)Oc3ccc(Cl)cc3)CC2)cc1	126.1%	–
CC(C)(Oc1ccc(Cl)cc1)C(=O)N1CCC(NC(=O)Nc2ccccc2C(F)(F)F)CC1	116.1%	–
Cc1ccc(COc2ccc(NC(=O)C(C)(C)Oc3ccc(Cl)cc3)cc2)cc1	102.2%	–
CC(C)(Oc1ccc(Cl)cc1)C(=O)Nc1ccc(OCc2ccc(C(F)(F)F)cc2)cc1	156.1%	inhibition (INH) [8]: Active; remaining at 0.75 h [9]: 93%; half-life [10]: > 120 min; remaining at 0.75 h [11]: 91%; half-life [12]: > 120 min
COc1ccc(COc2ccc(NC(=O)C(C)(C)Oc3ccc(Cl)cc3)cc2)cc1	134.7%	–
CC(C)(Oc1ccc(Cl)cc1)C(=O)N1CCC(NC(=O)Nc2ccc(C(F)(F)F)cc2)CC1	137.2%	Activity [1]: Active; inhibition (INH) [8]: Not Active
O=C(COc1ccc(C(=O)c2ccccc2)cc1)NC1CCN(Cc2ccccc2)CC1	132.4%	Activity [1]: Active; inhibition (INH) [13]: Active; Activity [14]: Active
O=C(c1ccc(F)cc1)C1CCN(CCn2c(=O)[nH]c3ccccc3c2=O)CC1 [KETANSERIN]	–	half-life [10]: 25 min; CLint scaled [15]: 71 mL/min/kg; half-life [12]: 21 min; CLint scaled [16]: 258 mL/min/kg
CC(C)(Oc1ccc(Cl)cc1)C(=O)N1CCC(NC(=O)Nc2ccc(C#N)cc2)CC1	116.2%	–
CC(C)(Oc1ccc(Cl)cc1)C(=O)N1CCC(NC(=O)Nc2ccccc2)CC1	118%	–
CC(C)(Oc1ccc(Cl)cc1)C(=O)N1CCC(NC(=O)Nc2ccc(Br)cc2)CC1	127.3%	–
COC(=O)c1ccc(COc2ccc(NC(=O)C(C)(C)Oc3ccc(Cl)cc3)cc2)cc1	124.7%	–
CC(C)(Oc1ccc(Cl)cc1)C(=O)N1CCC(NC(=O)Nc2ccc(F)cc2)CC1	119.3%	Activity [1]: Active
CC(C)(Oc1ccc(Cl)cc1)C(=O)Nc1ccc(OCc2ccc(OC(F)(F)F)cc2)cc1	133.4%	–
CC(C)(Oc1ccc(Cl)cc1)C(=O)N1CCC(NC(=O)Nc2ccc(OC(F)(F)F)cc2)CC1	104.2%	–
Cc1ccc(NC(=O)NC2CCN(C(=O)C(C)(C)Oc3ccc(Cl)cc3)CC2)cc1	93.7%	–
CC(C)(Oc1ccc(Cl)cc1)C(=O)N1CCC(NC(=O)Nc2ccc(Cl)cc2)CC1	104.1%	Activity [1]: Active
COc1ccc(NC(=O)NC2CCN(C(=O)C(C)(C)Oc3ccc(Cl)cc3)CC2)cc1	134.4%	–
CC(C)(Oc1ccc(Cl)cc1)C(=O)Nc1ccc(OCc2ccc(C(C)(C)C)cc2)cc1	105.3%	–
CC(C)(Oc1ccc(Cl)cc1)C(=O)N1CCC(NC(=O)Nc2ccc(F)c(Cl)c2)CC1	116.7%	–
CC(C)(Oc1ccc(Cl)cc1)C(=O)N1CCC(NC(=O)Nc2ccc(C(=O)O)cc2)CC1	117.7%	–
CC(C)(Oc1ccc(Cl)cc1)C(=O)Nc1ccc(OCc2ccc(C(=O)O)cc2)cc1	116.5%	–
CC(C)(Oc1ccc(Cl)cc1)C(=O)Nc1ccc(OCc2ccc(F)cc2)cc1	107.6%	–
